Assay results taken from ChEMBL document CHEMBL1156325, “Novel acyl coenzyme A (CoA): diacylglycerol acyltransferase-1 inhibitors: synthesis and biological activities of diacylethylenediamine derivatives” (Bioorg Med Chem, 2010).
pIC50: −log10 of the molar value. In brackets after ≈: the same amount, converted by molar mass.

Columns and labels:
[1] = Metabolic stability in human liver microsomes at 1 umol/L after 20 mins by HPLC assessed per mg of protein; type: ADME, Microsome; details: read-out: Stability
Procedure, shortened: (§1)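 Hepatic microsomes (0.2 mg/mL protein) were incubated at 37 °C for 0 and 20 min with an NADPH-generating system added at 10% of reaction volume. The system held 50 mmol/L MgCl₂, 50 mmol/L glucose-6-phosphate, 5 mmol/L β-NADP⁺ and 15 unit/mL G6PDH. Reactions were stopped with an equal volume of acetonitrile, run in duplicate. Parent disappearance was measured by HPLC-UV and expressed as %/min/mg.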

[2] = Solubility at pH 6.8; type: physicochemical; details: buffer
[3] = Metabolic stability in rat liver microsomes at 1 umol/L after 20 mins by HPLC assessed per mg of protein; type: ADME, Microsome; details: read-out: Stability; procedure, shortened: as §1
[4] = Metabolic stability in mouse liver microsomes at 1 umol/L after 20 mins by HPLC assessed per mg of protein; type: ADME, Microsome; details: read-out: Stability; procedure, shortened: as §1
[5] = target: T1, Diacylglycerol O-acyltransferase 1 (Mus musculus, UniProt Q9Z2A7); assay: Inhibition of DGAT1 in mouse C2C12 cells assessed as suppression of [14C]triglyceride accumulation pretreated for 20 mins before [14C]oleic acid challenge measured after 20 mins by TLC analysis; type: cell-based
T1 sequence (Q9Z2A7 whole entry): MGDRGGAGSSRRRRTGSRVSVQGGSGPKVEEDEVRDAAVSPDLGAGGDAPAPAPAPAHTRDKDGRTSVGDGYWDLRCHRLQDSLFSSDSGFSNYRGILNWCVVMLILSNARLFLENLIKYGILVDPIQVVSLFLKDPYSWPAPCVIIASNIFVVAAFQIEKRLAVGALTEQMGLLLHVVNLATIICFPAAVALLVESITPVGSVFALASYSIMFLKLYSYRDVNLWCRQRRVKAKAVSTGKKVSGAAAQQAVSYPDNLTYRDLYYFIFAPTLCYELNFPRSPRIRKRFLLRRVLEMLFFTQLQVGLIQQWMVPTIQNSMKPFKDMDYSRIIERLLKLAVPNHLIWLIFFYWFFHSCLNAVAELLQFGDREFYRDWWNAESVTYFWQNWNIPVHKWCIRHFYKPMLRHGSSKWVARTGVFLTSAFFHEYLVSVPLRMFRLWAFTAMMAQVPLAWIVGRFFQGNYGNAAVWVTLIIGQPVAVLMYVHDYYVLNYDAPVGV
Procedure, shortened: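 C2C12 cell suspension (10⁶ cells/mL final) was preincubated with serial compound dilutions at 37 °C for 20 min. [¹⁴C]-oleic acid substrate was then added with 0.001% fatty-acid-free BSA, 0.2% ethanol and 0.1% DMSO final. After 20 min at 37 °C, reactions were stopped with chloroform/methanol (1:2). Chloroform-phase lipids were separated by TLC (hexane/ether/ethyl acetate/acetic acid 255:30:15:0.6).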

[6] = target: T2, Diacylglycerol O-acyltransferase 1 (Homo sapiens, UniProt O75907); assay: Inhibition of human DGAT1 expressed in baculovirus infected Sf9 cells using [14C]oleoyl-CoA after 15 mins by TLC analysis
T2 sequence (O75907 whole entry): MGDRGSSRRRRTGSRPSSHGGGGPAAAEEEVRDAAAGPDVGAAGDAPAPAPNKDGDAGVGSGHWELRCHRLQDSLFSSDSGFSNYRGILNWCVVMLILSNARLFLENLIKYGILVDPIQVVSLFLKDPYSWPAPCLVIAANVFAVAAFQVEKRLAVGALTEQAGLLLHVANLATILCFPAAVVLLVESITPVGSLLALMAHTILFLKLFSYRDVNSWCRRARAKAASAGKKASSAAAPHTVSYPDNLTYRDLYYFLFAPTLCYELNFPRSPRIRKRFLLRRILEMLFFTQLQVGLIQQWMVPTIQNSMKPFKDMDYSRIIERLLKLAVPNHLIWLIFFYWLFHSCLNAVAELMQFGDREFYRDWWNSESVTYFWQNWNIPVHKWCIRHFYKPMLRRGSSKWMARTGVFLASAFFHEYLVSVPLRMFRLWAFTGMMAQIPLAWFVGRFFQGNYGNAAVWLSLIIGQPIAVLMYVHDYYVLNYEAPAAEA

Mus musculus [7] = assay: Toxicity in C57BL/6 mouse assessed as effect on total food intake at 3 mg/kg, po BID for 4 weeks; type: organism-based; parameters: dose 3 mg/kg, route oral; details: in vivo, 672 h
Procedure, shortened: (§2)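 C57BL/6 mice fed a high-fat diet were dosed orally b.i.d. at 3 mg/kg as a 0.5% MC suspension for four weeks. Endpoints were body weight gain, total food intake, and mesenteric, perirenal and subcutaneous white adipose tissue weights.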

Mus musculus [8] = assay: Antiobesity activity in C57BL/6 mouse assessed as reduction in mesenteric white adipose tissue weight at 3 mg/kg, po BID for 4 weeks; type: functional; parameters: scale not given: the % may be the effect or the level left; procedure, shortened: as §2
Mus musculus [9] = assay: Antiobesity activity in C57BL/6 mouse assessed as reduction in subcutaneous white adipose tissue weight at 3 mg/kg, po BID for 4 weeks; type: functional; parameters: scale not given: the % may be the effect or the level left; procedure, shortened: as §2
Mus musculus [10] = assay: Antiobesity activity in C57BL/6 mouse assessed as reduction in body weight gain at 3 mg/kg, po BID for 4 weeks; type: functional; parameters: scale not given: the % may be the effect or the level left; procedure, shortened: as §2
Mus musculus [11] = assay: Antiobesity activity in C57BL/6 mouse assessed as reduction in perirenal white adipose tissue weight at 3 mg/kg, po BID for 4 weeks; type: functional; parameters: scale not given: the % may be the effect or the level left; procedure, shortened: as §2

Row | remaining at 20 min, 1 µM [1] [%] | remaining at 20 min, 1 µM [3] [%] | remaining at 20 min, 1 µM [4] [%] | pIC50 [5] | SMILES | other results
1 | 13 | 11 | 16 |  | CCOc1cc(C)c(C(=O)CCC(=O)Nc2nc(-c3ccccc3)c(Cc3ccccc3)s2)cc1OCC | solubility [2]: 0.08 µg/mL (≈ 0.151 µM)
2 | 10 | 14 | 17 |  | CCOc1ccc(C(=O)NCCNC(=O)c2nc(-c3ccccc3)c(Cc3ccccc3)s2)cc1 | solubility [2]: < 0.05 µg/mL
3 | 4.8 | 2.6 | 1.8 | 5.92 | O=C(NCCNC(=O)c1cn(-c2ccccc2)nc1C(F)(F)F)c1ccc(Cl)cn1 | 
4 | 2.2 | 1.1 | 0 | 6.43 | O=C(NCCNC(=O)c1cn(-c2ccccc2)nc1C(F)(F)F)c1ccc(Cl)nc1 | 
5 | 14 | 10 | 7 | 7.04 | CCOc1ccc(C(=O)NCCNC(=O)c2cn(-c3ccccn3)nc2C(F)(F)F)cc1 | 
6 | 5.7 | 18 | 0.5 | 6.21 | CCOc1ccc(C(=O)NCCNC(=O)c2cn(-c3ccccc3O)nc2C(F)(F)F)cc1 | 
7 | 12 | 12 | 14 | 5.92 | CCOc1ccc(C(=O)NCCNC(=O)c2nn(-c3ccccc3)cc2C)cc1 | 
8 | 5.1 | 3.4 | 2.5 | 7.06 | CCOc1ccc(C(=O)NCCNC(=O)c2cn(-c3ccccc3)nc2C(F)(F)F)cn1 | 
9 |  |  |  | 5.47 | CCOc1ccc(C(=O)NCCNC(=O)c2cn(-c3cccnc3)nc2C(F)(F)F)cc1 | 
10 |  |  |  | < 5.00 | CCOc1ccc(C(=O)NCCNC(=O)c2cn(-c3ccncc3)nc2C(F)(F)F)cc1 | 
11 | 7.4 | 7.1 | 6.5 | 6.22 | CCOc1ccc(C(=O)NCCNC(=O)c2cn(-c3cccc(OCC)c3)nc2C(F)(F)F)cc1 | 
12 | 9 | 6.5 | 7 | 7.11 | CCOc1ccc(C(=O)NCCNC(=O)c2cn(-c3ccccc3)nc2C(F)(F)F)cc1 | solubility [2]: 1.1 µg/mL (≈ 2.46 µM)
13 | 5 | 5.8 | 2.5 | 6.59 | CCOc1ccc(C(=O)NCCNC(=O)c2cn(-c3ccccc3)nc2C)cc1 | 
14 |  |  |  |  | CCOc1ccc(C(=O)N[C@H](CO)CNC(=O)c2cn(-c3ccccc3)nc2C(F)(F)F)cc1 | pIC50 [6]: < 5.00
15 |  |  |  |  | CCOc1ccc(C(=O)N[C@@H](CO)CNC(=O)c2cn(-c3ccccc3)nc2C(F)(F)F)cc1 | pIC50 [6]: < 5.00
16 |  |  |  |  | CCOc1ccc(C(=O)NC[C@@H](CO)NC(=O)c2cn(-c3ccccc3)nc2C(F)(F)F)cc1 | pIC50 [6]: < 5.00
17 | 5.9 | 6.5 | 3.5 | 6.40 | O=C(NCCNC(=O)c1cn(-c2ccccc2)nc1C(F)(F)F)c1ccc(-n2cccn2)cc1 | 
18 | 14 | 8.3 | 19 | 5.29 | CCOc1cccc(C(=O)NCCNC(=O)c2cn(-c3ccccc3)nc2C(F)(F)F)c1 | 
19 |  |  |  |  | CCOc1ccc(C(=O)NC[C@H](CO)NC(=O)c2cn(-c3ccccc3)nc2C(F)(F)F)cc1 | pIC50 [6]: < 5.00
20 | 5.5 | 18 | 7.5 |  | CCOc1ccc(C(=O)NCCNC(=O)c2cn(Cc3ccccc3)nc2C(F)(F)F)cc1 | 
21 | 4.5 | 7.2 | 3.4 | 5.82 | CCOc1ccc(C(=O)NCCNC(=O)c2cn(-c3ccc(Cl)cc3)nc2C(F)(F)F)cc1 | 
22 | 8.7 | 11 | 7.8 | 6.19 | CCOc1ccc(C(=O)NCCNC(=O)c2cn(C3CCCCC3)nc2C(F)(F)F)cc1 | 
23 | 7.5 | 8.7 | 14 | 6.42 | CCOc1ccc(C(=O)NCCNC(=O)c2cn(-c3ccc(OCC)cc3)nc2C(F)(F)F)cc1 | 
24 | 2.1 | 0.4 | 0 | 7.36 | O=C(NCCNC(=O)c1cn(-c2ccccc2)nc1C(F)(F)F)c1ccc(OCC(F)(F)F)nc1 | Activity (Mus musculus [7]): Non-toxic; Activity (Mus musculus [8]): -25%; Activity (Mus musculus [9]): -2.8%; Activity (Mus musculus [10]): -75%; Activity (Mus musculus [11]): -12%
